# pIC50: −log10 of the molar value. The source made the active and inactive calls. The rule behind the calls is not given here.
# Tests used:
# Staphylococcus aureus [1] = test: Antimicrobial activity against methicillin-resistant Staphylococcus aureus after 18 to 24 hrs in aerobic condition by two-fold serial dilutions method; type: functional
# Outline: (§1)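 Strains grown on LB at 37 °C aerobically, then in Mueller-Hinton broth overnight at 200 rpm and brought to log phase (OD600 ~0.6). About 10^5 bacteria/mL exposed to two-fold serial dilutions 0–500 µM, DMSO 0.2% final as control. Aerobic incubation at 37 °C for 18–24 h; OD600 read; MIC = lowest concentration inhibiting visible growth. n = 3.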
# Aspergillus ochraceus = test: Antifungal activity against Aspergillus ochraceus after 2 to 5 days by two-fold serial dilutions method; type: functional
# Outline: (§2)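 Broth two-fold serial dilution MIC, 0 to 500 µM (1:2 steps), from 200 mM DMSO stocks; 0.2% DMSO final as vehicle control. Inoculum about 10^5 cells/mL. Strains maintained on potato dextrose agar and in RPMI medium. Plates held at room temperature for 2 to 5 days, OD600 read; MIC = lowest concentration preventing visible growth; independent triplicate.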
# Acinetobacter baumannii [2] = test: Bactericidal activity against Acinetobacter baumannii MRS in aerobic condition; type: functional, organism-based
# Outline: (§3)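 From the MIC plates, 10 µL from each well without growth was streaked onto agar suited to the organism and incubated under that organism's growth conditions. Colonies were then counted; MBC = lowest concentration allowing ≤1 colony, i.e. killing 99.9% of bacteria.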
# Clostridium botulinum = test: Bactericidal activity against Clostridium botulinum in anaerobic condition; type: functional, organism-based
# Fusarium oxysporum = test: Fungicidal activity against Fusarium oxysporum; type: functional, organism-based
# Outline: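 Filamentous fungi grown on potato dextrose agar and tested in RPMI medium with two-fold serial dilutions (0–500 µM, 0.2% DMSO final). Plates held at room temperature for 2 to 5 days, then OD600 read; MIC taken as the lowest concentration with no visible growth. The fungicidal endpoint is ≤1 colony after streaking 10 µL of no-growth wells on agar. n = 3.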
# BEAS-2B = test: Cytotoxicity against human BEAS2B cells assessed as reduction in cell viability after 48 hrs by Resazurin dye-based assay; details: for pIC50: Homo sapiens, BEAS-2B; for Activity: human, beas-2b
# Outline: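 Normal human lung epithelial (BEAS-2B) and lung fibroblast (IMR-90) cells were grown in DMEM with 10% FCS. Cells were seeded at ~10^4/well, grown to confluence (48–72 h), then exposed to increasing concentrations for 48 h at 37 °C, 5% CO2, with 0.2% DMSO as control. Resazurin was added for 4 h and fluorescence read at 530/590 nm. Viability was normalized to DMSO wells and IC50 calculated.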
# Lactococcus lactis = test: Antimicrobial activity against Lactococcus lactis after 18 to 24 hrs in aerobic condition by two-fold serial dilutions method; type: functional
# Outline: (§4)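 Colonies grown overnight (~16 h) in Mueller-Hinton broth at 37 °C, 200 rpm, diluted 1/100 and grown to log phase (OD600 ~0.6), then diluted to ~10^5 bacteria/mL. Exposed to 0 to 500 µM in 1:2 series (0.2% DMSO final control), aerobic, 37 °C, 18–24 h. OD600 read; MIC = lowest concentration without visible growth; n = 3.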
# Candida albicans = test: Fungicidal activity against Candida albicans; type: functional, organism-based
# Outline: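 C. albicans in RPMI buffered with 0.165 M MOPS (pH 7.0). Two-fold serial dilutions from 0 to 500 µM, 0.2% DMSO final. Plates incubated at 35 °C for 24 h; OD600 read, MIC taken as the lowest concentration with no visible growth. Fungicidal concentration defined by ≤1 colony after streaking 10 µL of no-growth wells on agar. n = 3.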
# Helicobacter pylori = test: Antimicrobial activity against Helicobacter pylori after 18 to 24 hrs in anaerobic condition by two-fold serial dilutions method; type: functional
# Outline: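 Mueller-Hinton broth preculture grown to log phase (OD600 ~0.6), diluted to ~10^5 bacteria/mL. Serial 1:2 dilutions 0 to 500 µM, 0.2% DMSO final control. Incubated at 37 °C for 18–24 h under anaerobic conditions from a gas-pack system; OD600 read; MIC = lowest concentration without visible growth; triplicate.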
# Klebsiella pneumoniae = test: Antimicrobial activity against Klebsiella pneumoniae after 18 to 24 hrs in aerobic condition by two-fold serial dilutions method; type: functional; outline: as §4
# Aspergillus flavus = test: Antifungal activity against Aspergillus flavus after 2 to 5 days by two-fold serial dilutions method; type: functional; outline: as §2
# Vibrio diabolicus = test: Bactericidal activity against Vibrio diabolicus in aerobic condition; type: functional, organism-based
# Outline: (§5)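 MH broth; log-phase bacteria (OD600 ~0.6) diluted to ~10^5 bacteria/mL and exposed to two-fold serial dilutions (0–500 µM; 0.2% DMSO final as vehicle control) at 37 °C, aerobic, 18–24 h. MIC is the lowest concentration preventing visible growth (OD600). MBC is found by streaking 10 µL from no-growth wells onto agar; the MBC is the concentration where ≤1 colony grew. n = 3.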
# Cutibacterium acnes = test: Antimicrobial activity against Propionibacterium acnes after 18 to 24 hrs in aerobic condition by two-fold serial dilutions method; type: functional
# Salmonella enterica = test: Antimicrobial activity against Salmonella enterica after 18 to 24 hrs in aerobic condition by two-fold serial dilutions method; type: functional; outline: as §4
# Acinetobacter baumannii [3] = test: Bactericidal activity against Acinetobacter baumannii in aerobic condition; type: functional, organism-based; outline: as §3
# Shigella flexneri = test: Bactericidal activity against Shigella flexneri in aerobic condition; type: functional, organism-based; outline: as §5
# Blautia producta = test: Antimicrobial activity against Clostridium coccoides after 18 to 24 hrs in anaerobic condition by two-fold serial dilutions method; type: functional
# Outline: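 Precultures in BHI broth at 37 °C in an anaerobic cabinet, grown to log phase (OD600 ~0.6), then seeded at ~10^5 bacteria/mL. Two-fold dilutions from 0 to 500 µM, 0.2% DMSO final as control. Plates incubated anaerobically at 37 °C for 18–24 h, OD600 read; MIC = lowest concentration giving no visible growth; independent triplicate.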
# Citrobacter farmeri = test: Bactericidal activity against Citrobacter farmeri in aerobic condition; type: functional, organism-based; outline: as §3
# Pseudomonas aeruginosa = test: Antimicrobial activity against Pseudomonas aeruginosa after 18 to 24 hrs in aerobic condition by two-fold serial dilutions method; type: functional; outline: as §4
# Arthrobacter gandavensis = test: Bactericidal activity against Arthrobacter gandavensis in aerobic condition; type: functional, organism-based; outline: as §3
# Vibrio alginolyticus = test: Bactericidal activity against Vibrio alginolyticus in aerobic condition; type: functional, organism-based; outline: as §5
# Bacillus subtilis = test: Antimicrobial activity against Nisin-resistant Bacillus subtilis after 18 to 24 hrs in aerobic condition by two-fold serial dilutions method; type: functional; outline: as §1
# Clostridium perfringens = test: Bactericidal activity against Clostridium perfringens in anaerobic condition; type: functional, organism-based
# Staphylococcus aureus [4] = test: Bactericidal activity against methicillin-resistant Staphylococcus aureus in aerobic condition; type: functional, organism-based
# Aspergillus niger = test: Fungicidal activity against Aspergillus niger after 48 hrs; type: functional, organism-based
# Outline: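 A. niger in RPMI medium, two-fold serial dilutions 0–500 µM (0.2% DMSO final). Incubation at 35 °C for 48 h; OD600 read, MIC as the lowest concentration with no visible growth. Killing concentration determined by streaking 10 µL from no-growth wells on agar, where ≤1 colony grew. Triplicate.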
# Fusarium verticillioides = test: Antifungal activity against Fusarium verticillioides after 2 to 5 days by two-fold serial dilutions method; type: functional; outline: as §2
# Penicillium verrucosum = test: Antifungal activity against Penicillium verrucosum after 2 to 5 days by two-fold serial dilutions method; type: functional; outline: as §2
structure (smiles),measurement,setting,value
COc1cc(/C=C2\Oc3cc(O)cc(O)c3C2=O)ccc1OCc1ccccc1,MIC,Staphylococcus aureus [1],15.6 µM
same,MIC,Aspergillus ochraceus,> 500 µM
same,Activity,Acinetobacter baumannii [2],Active
same,Activity,Clostridium botulinum,Active
same,Activity,Fusarium oxysporum,Active
same,pIC50,BEAS-2B,3.72
same,Activity,BEAS-2B,Dose-dependent effect
same,MIC,Lactococcus lactis,31.2 µM
same,Activity,Candida albicans,Active
same,MIC,Helicobacter pylori,15.6 µM
same,MIC,Klebsiella pneumoniae,> 500 µM
same,MIC,Aspergillus flavus,> 500 µM
same,Activity,Vibrio diabolicus,Active
same,MIC,Cutibacterium acnes,31.2 µM
same,MIC,Salmonella enterica,> 500 µM
same,Activity,Acinetobacter baumannii [3],Active
same,Activity,Shigella flexneri,Active
same,MIC,Blautia producta,250 µM
same,Activity,Citrobacter farmeri,Active
same,MIC,Pseudomonas aeruginosa,> 500 µM
same,Activity,Arthrobacter gandavensis,Active
same,Activity,Vibrio alginolyticus,Active
same,MIC,Bacillus subtilis,3.9 µM
same,Activity,Clostridium perfringens,Active
same,Activity,Staphylococcus aureus [4],Active
same,Activity,Aspergillus niger,Active
same,MIC,Fusarium verticillioides,> 500 µM
same,MIC,Penicillium verrucosum,> 500 µM
O=C1/C(=C/c2ccc(F)cc2)Oc2cc(O)cc(O)c21,MIC,Staphylococcus aureus [1],7.8 to 15.6 µM
same,MIC,Aspergillus ochraceus,> 500 µM
same,Activity,Acinetobacter baumannii [2],Active
same,Activity,Clostridium botulinum,Active
same,Activity,Fusarium oxysporum,Active
same,pIC50,BEAS-2B,3.23
same,Activity,BEAS-2B,Dose-dependent effect
same,MIC,Lactococcus lactis,15.6 µM
same,Activity,Candida albicans,Active
same,MIC,Helicobacter pylori,> 500 µM
same,MIC,Klebsiella pneumoniae,> 500 µM
same,MIC,Aspergillus flavus,> 500 µM
same,Activity,Vibrio diabolicus,Active
same,MIC,Cutibacterium acnes,31.2 µM
same,MIC,Salmonella enterica,> 500 µM
same,Activity,Acinetobacter baumannii [3],Active
same,Activity,Shigella flexneri,Active
same,MIC,Blautia producta,> 500 µM
same,Activity,Citrobacter farmeri,Active
same,MIC,Pseudomonas aeruginosa,> 500 µM
same,Activity,Arthrobacter gandavensis,Active
same,Activity,Vibrio alginolyticus,Active
same,MIC,Bacillus subtilis,31.2 µM
same,Activity,Clostridium perfringens,Active
same,Activity,Staphylococcus aureus [4],Active
same,Activity,Aspergillus niger,Active
same,MIC,Fusarium verticillioides,> 500 µM
same,MIC,Penicillium verrucosum,> 500 µM
O=C1/C(=C/c2ccccc2)Oc2cc(O)cc(O)c21,MIC,Staphylococcus aureus [1],15.6 to 31.2 µM
same,MIC,Aspergillus ochraceus,> 500 µM
same,Activity,Acinetobacter baumannii [2],Active
same,Activity,Clostridium botulinum,Active
same,Activity,Fusarium oxysporum,Active
same,pIC50,BEAS-2B,3.55
same,Activity,BEAS-2B,Dose-dependent effect
same,MIC,Lactococcus lactis,15.6 µM
same,Activity,Candida albicans,Active
same,MIC,Helicobacter pylori,15.6 µM
same,MIC,Klebsiella pneumoniae,> 500 µM
same,MIC,Aspergillus flavus,> 500 µM
same,Activity,Vibrio diabolicus,Active
same,MIC,Cutibacterium acnes,31.2 µM
same,MIC,Salmonella enterica,> 500 µM
same,Activity,Acinetobacter baumannii [3],Active
same,Activity,Shigella flexneri,Active
same,MIC,Blautia producta,500 µM
same,Activity,Citrobacter farmeri,Active
same,MIC,Pseudomonas aeruginosa,> 500 µM
same,Activity,Arthrobacter gandavensis,Active
same,Activity,Vibrio alginolyticus,Active
same,MIC,Bacillus subtilis,31.2 µM
same,Activity,Clostridium perfringens,Active
same,Activity,Staphylococcus aureus [4],Active
same,Activity,Aspergillus niger,Active
same,MIC,Fusarium verticillioides,> 500 µM
same,MIC,Penicillium verrucosum,> 500 µM
